Reference: ChEMBL document CHEMBL1125559, “Analogues of platelet activating factor. 7. Bis-aryl amide and bis-aryl urea receptor antagonists of PAF” (J Med Chem, 1992)

Assays:
Mus musculus [1] = experiment: Compound was evaluated for PAF-induced lethality in mouse (intraperitoneally at a dose of 1.0 mg/kg in saline 0.5 hr before lethal intravenous PAF challenge 75-150 mg/kg); format: ADME, organism-based; set-up: dose 1 mg/kg, route intraperitoneal; settings: in vivo
Procedure, shortened: (§1)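 Female Swiss-Webster mice (20-25 g) received test compound ip in saline (10 mL/Kg); controls got saline alone. The PAF dose was chosen daily from small pilot groups. Survival was scored at 1.5 h and recorded as dead/total.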

Mus musculus [2] = experiment: Compound was evaluated for PAF-induced lethality in mouse (intraperitoneally at a dose of 1.0 mg/kg in saline 0.5 hr before lethal intravenous PAF challenge 75-150 mg/kg); 8/13; format: ADME, organism-based; set-up: dose 1 mg/kg, route intravenous; settings: in vivo; procedure, shortened: as §1
Oryctolagus cuniculus [3] = species: Oryctolagus cuniculus; experiment: Concentration required to inhibit PAF (5*10e-8 M) induced platelet aggregation in rabbit platelet rich plasma(PRP) by 50%; format: functional, organism-based
Procedure, shortened: (§2)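 Rabbit PRP came from blood spun at 800 rpm for 15 min at room temperature, with platelet counts of 350 000–550 000/µL. PRP was equilibrated 1–2 min at 37 °C in an aggregometer. It was preincubated 5 min with test compound (final 10^-8 to 10^-5 M; methanol stock diluted in saline) or saline, then challenged with L-C16-PAF. IC50 was taken from concentration–response curves of aggregation magnitude and averaged over separate determinations.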

Mus musculus [4] = experiment: Compound was evaluated for PAF-induced lethality in mouse (intraperitoneally at a dose of 1.0 mg/kg in saline 0.5 hr before lethal intravenous PAF challenge 75-150 mg/kg); 9/24; format: ADME, organism-based; set-up: dose 1 mg/kg; settings: in vivo; procedure, shortened: as §1
Mus musculus [5] = experiment: Compound was evaluated for PAF-induced lethality in mouse (intraperitoneally at a dose of 1.0 mg/kg in saline 0.5 hr before lethal intravenous PAF challenge 75-150 mg/kg); 11/13; format: ADME, organism-based; set-up: dose 1 mg/kg; settings: in vivo; procedure, shortened: as §1
Oryctolagus cuniculus [6] = species: Oryctolagus cuniculus; experiment: Concentration required to inhibit PAF (5*10e-8 M) induced platelet aggregation in rabbit platelet rich plasma(PRP) by 50% at 10 uM; format: functional
Mus musculus [7] = experiment: Compound was evaluated for PAF-induced lethality in mouse (intraperitoneally at a dose of 1.0 mg/kg in saline 0.5 hr before lethal intravenous PAF challenge 75-150 mg/kg); 11/14; format: ADME, organism-based; set-up: dose 1 mg/kg; settings: in vivo; procedure, shortened: as §1
Mus musculus [8] = experiment: Compound was evaluated for PAF-induced lethality in mouse (intraperitoneally at a dose of 1.0 mg/kg in saline 0.5 hr before lethal intravenous PAF challenge 75-150 mg/kg); 16/27; format: ADME, organism-based; set-up: dose 1 mg/kg; settings: in vivo; procedure, shortened: as §1
Mus musculus [9] = experiment: Compound was evaluated for PAF-induced lethality in mouse (intraperitoneally at a dose of 1.0 mg/kg in saline 0.5 hr before lethal intravenous PAF challenge 75-150 mg/kg); 12/39; format: ADME, organism-based; set-up: dose 1 mg/kg; settings: in vivo; procedure, shortened: as §1
Mus musculus [10] = experiment: Compound was evaluated for PAF-induced lethality in mouse (intraperitoneally at a dose of 1.0 mg/kg in saline 0.5 hr before lethal intravenous PAF challenge 75-150 mg/kg); 5/12; format: ADME, organism-based; set-up: dose 1 mg/kg, route intravenous; settings: in vivo; procedure, shortened: as §1
Mus musculus [11] = experiment: Compound was evaluated number of mouse dead out of total (intraperitoneally at a dose of 1.0 mg/kg in saline 0.5 hr before lethal intravenous PAF challenge 75-150 mg/kg); 6/12; format: ADME, organism-based; set-up: dose 1 mg/kg, route intravenous; settings: in vivo; procedure, shortened: as §1
Mus musculus [12] = experiment: Compound was evaluated for PAF-induced lethality in mouse (intraperitoneally at a dose of 1.0 mg/kg in saline 0.5 hr before lethal intravenous PAF challenge 75-150 mg/kg); 14/24; format: ADME, organism-based; set-up: dose 1 mg/kg; settings: in vivo; procedure, shortened: as §1
Oryctolagus cuniculus [13] = species: Oryctolagus cuniculus; experiment: Concentration required to inhibit PAF (1*10e-7 M) induced platelet aggregation in rabbit platelet rich plasma(PRP) by 50%; format: functional, organism-based; procedure, shortened: as §2

Row | SMILES | Lethality (Mus musculus [1]) [%] | IC50 (Oryctolagus cuniculus [3]) [nM] | other results
1 | CCCCCCCCCCCCCCOc1ccc(CN(C(=O)NC)c2cccc(C[n+]3csc(C)c3)c2)cc1.[Br-] | 62 | 530 | Dead/total (Mus musculus [2]): 8
2 | CCCCCCCCCCCCCCOc1ccc(CN(C(C)=O)c2cccc(C[n+]3csc(C)c3)c2)cc1.[Br-] | 38 | 260 | Dead/total (Mus musculus [4]): 9
3 | CCCCCCCCCCCCCCOc1c(CN(C(C)=O)c2cccc(C[n+]3csc(C)c3)c2)cccc1OC.[Br-] | 85 | 2500 | Dead/total (Mus musculus [5]): 11
4 | CCCCCCCCCCCCCCOc1cc(CN(C(C)=O)c2cccc(C[n+]3csc(C)c3)c2)cc(OC)c1 | – | 960 | –
5 | CCCCCCCCCCCCCCOc1ccc(CN(C(C)=O)c2cccc(C[n+]3csc(C)c3)c2)cc1OC | – | 320 | –
6 | CCCCCCCCCCCCCCOc1ccc(CNC(=O)c2cccc(C[n+]3csc(C)c3)c2)cc1C(C)(C)C | – | 3500 | –
7 | CCCCCCCCCCCCCCOc1cccc(CC(=O)Nc2ccccc2C[n+]2csc(C)c2)c1.[Br-] | – | – | Inhibition (Oryctolagus cuniculus [6]): 23%
8 | CCCCCCCCCCCCCCCCOc1ccc(CC(=O)Nc2cccc(C[n+]3csc(C)c3)c2)cc1 | – | 5300 | –
9 | CCCCCCCCCCCCCCOc1ccc(CN(C(=O)CCC)c2cccc(C[n+]3csc(C)c3)c2)cc1.[Br-] | 79 | 260 | Dead/total (Mus musculus [7]): 11
10 | CCCCCCCCCCCCCCCCOc1ccc(OCC(=O)Nc2cccc(C[n+]3csc(C)c3)c2)cc1 | – | 5000 | –
11 | CCCCCCCCCCCCCCOc1ccc(CNC(=O)c2cccc(C[n+]3csc(C)c3)c2)cc1 | – | 400 | –
12 | CCCCCCCCCCCCCCOc1ccc(OC)cc1CN(C(C)=O)c1cccc(C[n+]2csc(C)c2)c1.[Br-] | 59 | 320 | Dead/total (Mus musculus [8]): 16
13 | CCCCCCCCCCCCCCOc1ccc(CNC(=O)c2ccc(C[n+]3csc(C)c3)cc2)cc1.[Br-] | 31 | 2900 | Dead/total (Mus musculus [9]): 12
14 | CCCCCCCCCCCCCCOc1ccc(NC(=O)c2cccc(C[n+]3csc(C)c3)c2)cc1 | – | 2700 | –
15 | CCCCCCCCCCCCCCOc1ccc(CN(C(C)=O)c2ccc(C[n+]3csc(C)c3)cc2)cc1 | – | 2100 | –
16 | CCCCCCCCCCCCCCCCOc1ccc(OCC(=O)Nc2ccccc2C[n+]2csc(C)c2)cc1 | – | 11200 | –
17 | CCCCCCCCCCCCCCOc1ccc(C(=O)Nc2cccc(C[n+]3csc(C)c3)c2)cc1 | – | 5900 | –
18 | CCCCCCCCCCCCCCOc1ccc(CNc2cccc(C[n+]3csc(C)c3)c2)cc1.[Br-] | 42 | 7100 | Dead/total (Mus musculus [10]): 5
19 | CCCCCCCCCCCCCCOc1cccc(CN(C(C)=O)c2cccc(C[n+]3csc(C)c3)c2)c1 | – | 740 | –
20 | CCCCCCCCCCCCCCOc1ccc(NC(=O)Nc2cccc(C[n+]3csc(C)c3)c2)cc1 | – | 1500 | –
21 | CCCCCCCCCCCCOc1ccc(CC(=O)Nc2cccc(C[n+]3csc(C)c3)c2)cc1.[Br-] | 55 | 2900 | Dead/total (Mus musculus [11]): 6
22 | CCCCCCCCCCCCCCOc1ccc(CCCN(C(C)=O)c2cccc(C[n+]3csc(C)c3)c2)cc1.[Br-] | 58 | 3100 | Dead/total (Mus musculus [12]): 14
23 | CCCCCCCCCCCCCCOc1ccc(CN(C(C)=O)c2cccc(C[n+]3csc(C)c3)c2)cc1C(C)(C)C | – | – | IC50 (Oryctolagus cuniculus [13]): 350 nM
